# Source: publication PMC10570058 (Nucleic Acids Research, 2023)
# Legend:
# [1] = test system: Polθ ATPase domain binding to ssDNA; experiment: Microscale thermophoresis
# [2] = test system: Polθ recruitment to ssDNA in U2OS cells; experiment: Laser micro-irradiation and immunofluorescence, Polθ recruitment to ssDNA; format: cell-based, human; conditions: 200 μM, 24 h, U2OS POLQ KO cells expressing Myc-Polθ
# Polθ-ATPase domain = experiment: Thermal stability assay; format: binding; conditions: 500 μM compound vs DMSO
# [3] = test system: RPE1 TP53−/−BRCA1−/− cells; experiment: DNA fiber assay with S1 nuclease digestion; format: cell-based; conditions: 200 μM NVB vs vehicle
# Procedure, shortened: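 Cells (F12, 10% FBS) seeded 24 h, pulsed with 200 μM CldU for 30 min, washed, then 100 μM IdU for 2 h with test compound (200 μM) or DMSO added alongside. CSK permeabilisation 10 min RT. Nuclei were treated with 10 U/ml S1 nuclease (pH 4.6 buffer) for 30 min at 37°C or left undigested. Agarose-plug extraction was used, and ≥200 IdU tracks were scored per treatment (Mann–Whitney).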
# [4] = molecular target: Polθ ATPase domain (human) (UniProt O75417); experiment: mass photometry
# Chain of Polθ ATPase domain (O75417 67-894): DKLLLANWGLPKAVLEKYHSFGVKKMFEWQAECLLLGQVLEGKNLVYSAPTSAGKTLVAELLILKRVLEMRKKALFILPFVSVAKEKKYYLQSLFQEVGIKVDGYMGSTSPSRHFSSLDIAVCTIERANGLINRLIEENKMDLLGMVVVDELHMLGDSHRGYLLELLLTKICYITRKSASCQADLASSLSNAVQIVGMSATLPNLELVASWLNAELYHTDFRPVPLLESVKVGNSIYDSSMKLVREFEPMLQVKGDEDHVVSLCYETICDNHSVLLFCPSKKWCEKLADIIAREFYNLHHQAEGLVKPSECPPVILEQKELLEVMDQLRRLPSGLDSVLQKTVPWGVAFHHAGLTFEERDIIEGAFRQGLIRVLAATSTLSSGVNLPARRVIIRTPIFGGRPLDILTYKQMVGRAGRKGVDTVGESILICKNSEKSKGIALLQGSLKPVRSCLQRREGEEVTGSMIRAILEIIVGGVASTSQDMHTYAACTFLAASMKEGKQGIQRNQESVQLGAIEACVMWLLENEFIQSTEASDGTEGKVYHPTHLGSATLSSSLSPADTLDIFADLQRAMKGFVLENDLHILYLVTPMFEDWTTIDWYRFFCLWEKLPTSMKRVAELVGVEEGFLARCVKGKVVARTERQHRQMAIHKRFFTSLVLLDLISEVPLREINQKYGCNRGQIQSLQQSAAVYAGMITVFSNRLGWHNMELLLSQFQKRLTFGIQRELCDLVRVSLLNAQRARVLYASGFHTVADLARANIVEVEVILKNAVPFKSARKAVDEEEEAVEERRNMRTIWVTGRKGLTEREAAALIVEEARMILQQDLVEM
molecule,measurement,setting,value
Nc1ncnc2c1ncn2[C@@H]1O[C@H](COP(=O)(O)OP(=O)(O)NP(=O)(O)O)[C@@H](O)[C@H]1O [AMP-PNP],Effect on Polθ binding to ssDNA,"[1]; 2000 μM AMP-PNP, MST buffer with 5 mM MgCl2",unable to block
"CO[C@@H]1[C@@H](OC(N)=O)[C@@H](O)[C@H](Oc2ccc3c(O)c(NC(=O)c4ccc(O)c(CC=C(C)C)c4)c(=O)oc3c2C)OC1(C)C [NVB, Novobiocin]",Polθ blocked from being recruited to damage sites,[2],~96%
same,Change in the scattering peak maximum,Polθ-ATPase domain,+2 °C
same,Effect on Polθ binding to ssDNA,"[1]; NVB 100-2000 μM in MST buffer, 120 mM KCl",dose-dependent inhibition
same,IdU track lengths following S1 nuclease treatment,[3],dramatic shortening
Polθ ATPase domain (from UniProt O75417 67-894) (domain or fragment),stoichiometry N,[4],4
